Data published in ChEMBL document CHEMBL1148788 (J Med Chem, 2007).
Several values for one entry are separate records, joined by “and”; a condition that tells them apart may be missing. Equal values may be shown once. Activity calls are given as the source filed them. The calls are words filed in the database; no cut-off is given here.

Key:
cells = type: functional, cell-based; conditions: Homo sapiens, HEK293
[1] = molecular target: T1, Neuronal acetylcholine receptor subunit alpha-7 (Homo sapiens, UniProt P36544); experiment: Displacement of [3H]methyllycaconitine from alpha7 nAChR in tsA201 cells co-expressed with Ric3; type: cell-based
Target sequence in this assay (P36544 whole entry): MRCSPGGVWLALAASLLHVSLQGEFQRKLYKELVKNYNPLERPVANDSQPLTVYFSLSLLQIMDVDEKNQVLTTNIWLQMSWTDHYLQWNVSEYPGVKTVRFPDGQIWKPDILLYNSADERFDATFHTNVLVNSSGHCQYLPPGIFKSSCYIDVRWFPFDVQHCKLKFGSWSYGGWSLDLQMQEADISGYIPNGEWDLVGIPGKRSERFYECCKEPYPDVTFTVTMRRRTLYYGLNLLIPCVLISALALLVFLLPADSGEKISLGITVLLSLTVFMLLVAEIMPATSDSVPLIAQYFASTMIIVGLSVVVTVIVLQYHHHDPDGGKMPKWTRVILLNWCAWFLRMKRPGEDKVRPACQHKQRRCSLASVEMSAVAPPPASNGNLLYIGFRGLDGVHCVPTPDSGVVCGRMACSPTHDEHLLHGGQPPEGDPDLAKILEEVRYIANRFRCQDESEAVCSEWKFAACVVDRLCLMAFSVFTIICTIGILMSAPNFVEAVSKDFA

[2] = molecular target: T2, Neuronal acetylcholine receptor; alpha3/beta4 (Rattus norvegicus, UniProt P04757+P12392); experiment: Displacement of [3H]epibatidine from recombinant rat alpha-3-beta-4 nAChr in HEK293 cell line; type: cell-based
[3] = Displacement of [3H]methyllycaconitine from chimeric alpha7nAChR K145A mutant/5HT3A receptor in tsA201 cells; type: cell-based, Homo sapiens
How it was run: (§1)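 tsA-201 cells transiently transfected with 4 µg WT or mutant α7/5-HT3A chimera and assayed 2 days later. Membranes washed twice at 50000g in 50 mM Tris-HCl pH 7.2. Incubated with 0.5 nM [3H]MLA and compound for 2.5 h at room temperature with shaking; nonspecific binding with 5 mM (S)-nicotine. PEI-soaked GF/C filtration, scintillation counting. Ki derived; duplicate, 3–7 experiments.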

[4] = molecular target: T1, Neuronal acetylcholine receptor subunit alpha-7; experiment: Displacement of [3H]methyllycaconitine from chimeric alpha7nAChR/5HT3A in tsA201 cells; type: cell-based
Target sequence in this assay (P36544 23-502 limits assumed): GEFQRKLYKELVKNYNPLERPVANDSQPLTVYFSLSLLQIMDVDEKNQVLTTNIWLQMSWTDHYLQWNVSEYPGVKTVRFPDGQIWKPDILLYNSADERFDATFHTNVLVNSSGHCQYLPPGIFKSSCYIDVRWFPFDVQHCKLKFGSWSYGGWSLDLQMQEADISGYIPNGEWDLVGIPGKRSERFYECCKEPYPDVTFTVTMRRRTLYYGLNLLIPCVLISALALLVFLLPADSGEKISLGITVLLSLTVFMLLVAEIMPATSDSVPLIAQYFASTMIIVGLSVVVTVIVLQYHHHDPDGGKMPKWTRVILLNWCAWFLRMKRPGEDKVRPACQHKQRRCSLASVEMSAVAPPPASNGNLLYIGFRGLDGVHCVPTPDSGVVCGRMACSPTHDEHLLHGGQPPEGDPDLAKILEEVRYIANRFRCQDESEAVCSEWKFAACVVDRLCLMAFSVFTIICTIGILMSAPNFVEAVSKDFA

[5] = Antagonist activity at human alpha7nAChR Y93A mutant co-expressed with human Ric3 in tsA201 cells by FMP assay; type: functional, cell-based
[6] = molecular target: Neuronal acetylcholine receptor; alpha4/beta4 (Rattus norvegicus, UniProt P09483+P12392); experiment: Displacement of [3H]epibatidine from recombinant rat alpha-4-beta-4 nAChr in HEK293 cell line; type: cell-based
[7] = Displacement of [3H]methyllycaconitine from chimeric alpha-7nAChR S150A mutant/5HT3A receptor in tsA201 cells; type: cell-based, Homo sapiens
How it was run: as §1

[8] = Displacement of [3H]methyllycaconitine from chimeric alpha-7nAChR N107A mutant/5HT3A receptor in tsA201 cells; type: cell-based, Homo sapiens
How it was run: as §1

[9] = Displacement of [3H]methyllycaconitine from chimeric alpha-7nAChR W55A mutant /5HT3A receptor in tsA201 cells; type: cell-based, Homo sapiens
How it was run: as §1

[10] = molecular target: T1, Neuronal acetylcholine receptor subunit alpha-7
Target sequence in this assay (P36544 whole entry): as the sequence (P36544 whole entry) above

[11] = Displacement of [3H]methyllycaconitine from chimeric alpha7nAChR R79A mutant/5HT3A receptor R79A mutant in tsA201 cells; type: cell-based, Homo sapiens
How it was run: as §1

tsA201 [12] = experiment: Displacement of [3H]methyllycaconitine from chimeric alpha-7nAChR Y93A mutant/5HT3A receptor in tsA201 cells; type: cell-based; conditions: Homo sapiens
How it was run: as §1

[13] = Displacement of [3H]methyllycaconitine from chimeric alpha-7nAChR Y168A mutant/5HT3A receptor in tsA201 cells; type: cell-based, Homo sapiens
How it was run: as §1

tsA201 [14] = experiment: Displacement of [3H]methyllycaconitine from chimeric alpha-7nAChR Y188A mutant/5-HT3A receptor in tsA201 cells; type: cell-based; conditions: Homo sapiens
How it was run: as §1

[15] = molecular target: T3, Glycine receptor subunit alpha-1 (Homo sapiens, UniProt P23415); experiment: Antagonist activity at human glycine alpha-1 receptor in HEK293 cells by FMP assay; type: functional, cell-based
T3 sequence (P23415 whole entry): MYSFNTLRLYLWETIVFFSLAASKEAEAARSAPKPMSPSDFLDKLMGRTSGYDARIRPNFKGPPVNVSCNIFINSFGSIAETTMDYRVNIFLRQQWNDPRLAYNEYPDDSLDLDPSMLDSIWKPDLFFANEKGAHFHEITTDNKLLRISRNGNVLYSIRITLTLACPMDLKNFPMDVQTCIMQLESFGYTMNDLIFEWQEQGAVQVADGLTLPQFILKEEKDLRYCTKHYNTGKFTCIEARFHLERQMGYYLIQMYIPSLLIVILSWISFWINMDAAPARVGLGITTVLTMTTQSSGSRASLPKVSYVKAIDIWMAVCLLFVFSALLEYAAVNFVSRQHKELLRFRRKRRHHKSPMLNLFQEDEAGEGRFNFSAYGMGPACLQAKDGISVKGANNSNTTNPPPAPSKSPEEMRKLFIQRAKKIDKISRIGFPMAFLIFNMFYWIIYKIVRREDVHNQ

[16] = molecular target: T2, Neuronal acetylcholine receptor; alpha3/beta4; experiment: Antagonist activity at rat alpha3beta4 nAChR expressed in HEK293 cells by FMP assay; type: functional, cell-based, Homo sapiens; conditions: read-out: IC50
[17] = molecular target: T4, 5-hydroxytryptamine receptor 3A (Homo sapiens, UniProt P46098); experiment: Antagonist activity at human 5HT3A receptor expressed in HEK293 cells by FMP assay; type: functional, cell-based; conditions: read-out: IC50
T4 sequence (P46098 whole entry): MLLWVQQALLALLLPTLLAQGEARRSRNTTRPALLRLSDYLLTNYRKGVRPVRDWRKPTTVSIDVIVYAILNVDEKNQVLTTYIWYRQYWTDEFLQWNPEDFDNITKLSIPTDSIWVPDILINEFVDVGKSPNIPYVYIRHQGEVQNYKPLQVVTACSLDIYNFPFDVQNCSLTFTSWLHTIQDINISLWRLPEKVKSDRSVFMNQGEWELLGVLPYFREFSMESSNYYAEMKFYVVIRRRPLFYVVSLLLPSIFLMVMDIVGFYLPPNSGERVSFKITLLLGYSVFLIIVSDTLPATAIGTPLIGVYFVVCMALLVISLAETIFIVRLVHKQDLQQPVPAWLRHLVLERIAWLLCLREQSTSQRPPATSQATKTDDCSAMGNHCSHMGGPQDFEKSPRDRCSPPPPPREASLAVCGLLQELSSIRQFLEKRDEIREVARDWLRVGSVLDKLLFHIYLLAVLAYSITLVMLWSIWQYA

[18] = Displacement of [3H]methyllycaconitine from chimeric alpha7nAChR W55Y mutant/5HT3A receptor in tsA201 cells; type: cell-based, Homo sapiens
How it was run: as §1

[19] = Antagonist activity at human alpha-7 nAChR Y195A mutant coexpressed with human Ric3 in tsA201 cells by FMP assay; type: functional, cell-based
[20] = Antagonist activity at human alpha7 nAChR W149Y mutant co-expressed with human Ric3 in tsA201 cells by FMP assay; type: functional, cell-based
[21] = molecular target: Neuronal acetylcholine receptor; alpha4/beta2 (Rattus norvegicus, UniProt P09483+P12390); experiment: Displacement of [3H]epibatidine from rat recombinant alpha-4-beta-2 nAChR in HEK293 cell line; type: cell-based
tsA201 [22] = experiment: Displacement of [3H]methyllycaconitine from chimeric alpha-7nAChR W149Y mutant/5HT3A receptor W149Y mutant in tsA201 cells; type: cell-based; conditions: Homo sapiens
How it was run: as §1

[23] = molecular target: T4, 5-hydroxytryptamine receptor 3A; experiment: Displacement of [3H]GR65630 from human 5HT3A receptor in HEK293 cells; type: cell-based
[24] = Displacement of [3H]methyllycaconitine from chimeric alpha-7nAChR S148A mutant /5HT3A receptor in tsA201 cells; type: cell-based, Homo sapiens
How it was run: as §1

[25] = Displacement of [3H]methyllycaconitine from chimeric alpha7nAChR Y195A mutant/5HT3A receptor in tsA201 cells; type: cell-based, Homo sapiens
How it was run: as §1

[26] = molecular target: T1, Neuronal acetylcholine receptor subunit alpha-7; experiment: Antagonist activity at human alpha-7 nAChR in tsA201 cells coexpressed with Ric3 by FMP assay; type: functional, cell-based
Target sequence in this assay (P36544 whole entry): as the sequence (P36544 whole entry) above

[27] = Displacement of [3H]methyllycaconitine from chimeric alpha-7nAChR K145R mutant /5HT3A receptor in tsA201 cells; type: cell-based, Homo sapiens
How it was run: as §1

[28] = molecular target: T1, Neuronal acetylcholine receptor subunit alpha-7; experiment: Displacement of [3H]methyllycaconitine from human alpha-7 in tsA201 cells coexpressed with 5HT3A receptor; type: cell-based
Target sequence in this assay (P36544 whole entry): as the sequence (P36544 whole entry) above

tsA201 [29] = experiment: Displacement of [3H]methyllycaconitine from chimeric alpha-7nAChR W149A mutant/5HT3A receptor in tsA201 cells; type: cell-based; conditions: Homo sapiens
How it was run: as §1

tsA201 [30] = experiment: Displacement of [3H]methyllycaconitine from chimeric alpha-7nAChR W55A/Y195A mutant /5HT3A receptor in tsA201 cells; type: cell-based; conditions: Homo sapiens
How it was run: as §1

[31] = Antagonist activity at human alpha-7 nAChR Y188A mutant coexpressed with human Ric3 in tsA201 cells by FMP assay; type: functional, cell-based
[32] = Displacement of [3H]methyllycaconitine from chimeric alpha-7nAChR D197A mutant/5HT3A receptor in tsA201 cells; type: cell-based, Homo sapiens
How it was run: as §1

[33] = Displacement of [3H]methyllycaconitine from chimeric alpha-7nAChR Y195F mutant/5HT3A receptor in tsA201 cells; type: cell-based, Homo sapiens
How it was run: as §1

Chain of Neuronal acetylcholine receptor; alpha4/beta2 (P09483 whole entry): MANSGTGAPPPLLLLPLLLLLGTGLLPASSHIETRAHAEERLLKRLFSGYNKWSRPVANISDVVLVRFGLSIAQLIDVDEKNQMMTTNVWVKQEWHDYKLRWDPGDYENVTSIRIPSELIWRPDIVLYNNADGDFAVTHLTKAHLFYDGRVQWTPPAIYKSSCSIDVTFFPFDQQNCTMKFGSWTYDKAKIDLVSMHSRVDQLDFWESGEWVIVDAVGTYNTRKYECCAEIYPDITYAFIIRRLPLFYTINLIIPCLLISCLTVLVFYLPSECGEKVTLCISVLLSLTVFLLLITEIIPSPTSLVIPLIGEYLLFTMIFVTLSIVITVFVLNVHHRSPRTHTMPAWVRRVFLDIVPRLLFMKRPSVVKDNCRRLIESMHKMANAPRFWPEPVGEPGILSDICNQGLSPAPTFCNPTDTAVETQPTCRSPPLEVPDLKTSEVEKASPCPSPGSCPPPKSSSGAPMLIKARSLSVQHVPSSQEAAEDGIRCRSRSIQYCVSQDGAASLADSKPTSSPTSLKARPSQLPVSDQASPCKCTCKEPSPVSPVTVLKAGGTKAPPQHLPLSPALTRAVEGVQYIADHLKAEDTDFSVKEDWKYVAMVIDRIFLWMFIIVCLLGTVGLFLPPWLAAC
Chain of Neuronal acetylcholine receptor; alpha4/beta2 (P12390 whole entry): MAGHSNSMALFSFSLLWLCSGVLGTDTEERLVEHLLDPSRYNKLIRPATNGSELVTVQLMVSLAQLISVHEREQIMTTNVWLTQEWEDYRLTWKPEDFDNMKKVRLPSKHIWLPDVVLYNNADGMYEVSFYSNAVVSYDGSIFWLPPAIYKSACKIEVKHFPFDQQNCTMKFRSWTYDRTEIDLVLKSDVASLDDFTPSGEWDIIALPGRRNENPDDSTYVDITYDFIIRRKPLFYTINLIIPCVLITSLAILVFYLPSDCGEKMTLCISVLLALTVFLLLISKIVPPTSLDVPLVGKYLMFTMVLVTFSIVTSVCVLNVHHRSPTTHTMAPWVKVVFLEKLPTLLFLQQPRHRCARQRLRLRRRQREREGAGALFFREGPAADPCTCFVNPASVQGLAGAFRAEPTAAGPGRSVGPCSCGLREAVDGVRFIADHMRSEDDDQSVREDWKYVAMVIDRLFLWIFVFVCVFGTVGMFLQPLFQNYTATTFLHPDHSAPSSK
Chain of Neuronal acetylcholine receptor; alpha4/beta4 (P09483 whole entry): as the sequence (P09483 whole entry) above
Chain of Neuronal acetylcholine receptor; alpha4/beta4 (P12392 whole entry): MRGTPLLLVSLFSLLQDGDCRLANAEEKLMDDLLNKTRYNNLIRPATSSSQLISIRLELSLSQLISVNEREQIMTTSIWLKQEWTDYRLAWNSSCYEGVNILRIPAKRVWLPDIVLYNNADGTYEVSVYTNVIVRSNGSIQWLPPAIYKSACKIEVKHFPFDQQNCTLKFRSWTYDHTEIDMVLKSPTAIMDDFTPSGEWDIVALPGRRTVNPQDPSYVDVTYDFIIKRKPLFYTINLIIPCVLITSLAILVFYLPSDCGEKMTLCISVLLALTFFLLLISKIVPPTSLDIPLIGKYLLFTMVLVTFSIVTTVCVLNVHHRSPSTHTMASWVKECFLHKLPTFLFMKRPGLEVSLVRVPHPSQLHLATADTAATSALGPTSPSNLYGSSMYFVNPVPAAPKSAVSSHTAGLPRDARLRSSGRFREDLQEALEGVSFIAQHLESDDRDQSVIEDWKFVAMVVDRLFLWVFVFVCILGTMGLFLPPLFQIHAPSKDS
T2 sequence (P04757 whole entry): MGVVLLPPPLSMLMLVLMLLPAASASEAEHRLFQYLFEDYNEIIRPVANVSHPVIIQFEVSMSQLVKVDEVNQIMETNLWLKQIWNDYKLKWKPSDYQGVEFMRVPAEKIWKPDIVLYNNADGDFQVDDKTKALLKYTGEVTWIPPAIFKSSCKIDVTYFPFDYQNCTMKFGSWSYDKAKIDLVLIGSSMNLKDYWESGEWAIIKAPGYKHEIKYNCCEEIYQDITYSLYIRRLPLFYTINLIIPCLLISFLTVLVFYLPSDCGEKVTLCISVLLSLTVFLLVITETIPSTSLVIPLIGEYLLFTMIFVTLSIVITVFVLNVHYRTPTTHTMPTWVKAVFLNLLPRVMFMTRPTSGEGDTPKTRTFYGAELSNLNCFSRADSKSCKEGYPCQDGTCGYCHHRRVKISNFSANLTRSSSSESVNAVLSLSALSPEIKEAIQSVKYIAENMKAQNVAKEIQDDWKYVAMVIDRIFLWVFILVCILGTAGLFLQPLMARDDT
T2 sequence (P12392 whole entry): as the sequence (P12392 whole entry) above

SMILES: C1=CC([N+]23CC[C@@H]4[C@@H]5[C@@H]6[C@@H](OCC=C(C2)[C@@H]6C[C@@H]43)N2c3ccccc3[C@@]34CC[N+]6(C7C=CCCC7)CC7=CCO[C@H]([C@@H]([C@H]23)[C@H]7C[C@@H]46)N5c2ccccc2)CCC1.[Br-].[Br-] (stereo partly drawn)
- IC50 (cells; read-out: IC50): > 100000 nM
- IC50 (cells; read-out: pIC50 (converted)): > 100000 nM
- Ki ([1]; read-out: Ki): 590 nM
- Ki ([1]; read-out: pKi (converted)): 631 nM
- Ki [2]: 30000 nM
- Ki [3]: 320 nM
- pKi [3]: 6.5
- Ki [4]: 840 nM
- pKi [4]: 6.07
- IC50 ([5]; read-out: IC50): 3700 nM
- IC50 ([5]; read-out: pIC50 (converted)): 3720 nM
- Ki [6]: > 100000 nM
- pKi ([6]; hek293): < 4
- Ki [7]: 550 nM
- pKi [7]: 6.26
- Ki [8]: 724 nM
- pKi [8]: 6.14
- Ki [9]: 1200 nM
- pKi [9]: 5.93
- IC50 [10]: 3000 nM and 2950 nM
- Ki [11]: 1300 nM
- pKi [11]: 5.89
- Activity (tsA201 [12]): inactive
- Ki [13]: 1100 nM
- pKi [13]: 5.96
- Activity (tsA201 [14]): inactive
- IC50 [15]: > 100000 nM
- pIC50 ([15]; hek293): < 4
- IC50 [16]: 30000 nM
- IC50 [17]: 4400 nM
- Ki [18]: 560 nM
- pKi [18]: 6.25
- IC50 ([19]; read-out: IC50): 3300 nM
- IC50 ([19]; read-out: pIC50 (converted)): 3310 nM
- IC50 ([20]; read-out: IC50): 2900 nM
- IC50 ([20]; read-out: pIC50 (converted)): 2880 nM
- pKi ([21]; hek293): < 4
- Ki ([21]; read-out: Ki): > 100000 nM
- Activity (tsA201 [22]): inactive
- Ki [23]: 2700 nM
- Ki [24]: 400 nM
- pKi [24]: 6.4
- Ki [25]: 4900 nM
- pKi [25]: 5.31
- IC50 ([26]; read-out: IC50): 3000 nM
- IC50 ([26]; read-out: pIC50 (converted)): 3020 nM
- Ki [27]: 660 nM
- pKi [27]: 6.18
- Ki ([28]; read-out: Ki): 720 nM
- Ki ([28]; read-out: pKi (converted)): 794 nM
- Activity (tsA201 [29]): inactive
- Activity (tsA201 [30]): inactive
- IC50 ([31]; read-out: IC50): 5300 nM
- IC50 ([31]; read-out: pIC50 (converted)): 5130 nM
- Ki [32]: 1500 nM
- pKi [32]: 5.83
- Ki [33]: 1300 nM
- pKi [33]: 5.89
